Results from paper PMC3728914 (ACS medicinal chemistry letters, 2013).
Each block holds one molecule with its values, some of them ahead of it.

What was measured:
[1] = test system: DNA-binding domain of RPA; conditions: in vitro; cited from earlier work
RPA70N [2] = target: T1, RPA70N (Homo sapiens, UniProt P27694); assay: Fluorescence polarization anisotropy; assay type: binding; conditions: for ligand efficiency: from FPA Kd
In short: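 Displacement of a FITC-labelled ATRIP-derived peptide from RPA70N was read as fluorescence polarization anisotropy. Compounds were titrated to give dose-dependent anisotropy changes, from which IC50 was determined. Kd was calculated from IC50 with the Cheng–Prusoff equation and reported as the average of n = 2.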

RPA70N-p53 = conditions: cited from earlier work
RPA70N-Rad9 = conditions: cited from earlier work
RPA70N [3] = target: T1, RPA70N; assay: NMR; assay type: binding; conditions: initial fragment hits
[4] = target: full length heterotrimeric RPA (Homo sapiens, UniProt P27694); assay: Electrophoresis mobility shift assay; assay type: binding; conditions: EMSA, concentrations up to 100 μM

SMILES: CCOc1ccc2cc(C3CN(C(=O)CCC(=O)O)N=C3c3ccc(Br)cc3)c(Cl)nc2c1 (centres unmarked) [Compound 1, reference compound]
disruption of RPA interaction with DNA [1]: disrupts its interaction with DNA
inhibition of the RPA70N-ATRIP interaction (RPA70N [2]; FPA assay): did not inhibit

SMILES: CC(C)C1=C[C@]23CC[C@@H]4[C@](C)(CCC[C@@]4(C)C(=O)O)[C@H]2C[C@@H]1[C@@H](C(=O)O)[C@@H]3C(=O)O [Compound 2, fumaropimaric acid]
disruption of RPA70N-p53 interaction (RPA70N-p53): disrupt both RPA70N-Rad9 and RPA70N-p53 interactions
disruption of RPA70N-Rad9 interaction (RPA70N-Rad9): disrupt both RPA70N-Rad9 and RPA70N-p53 interactions

SMILES: O=C(O)c1sc2cc(Cl)ccc2c1Cl [Compound 3]
ligand efficiency (LE) (RPA70N [3]): 0.32

SMILES: Clc1ccc(-c2nnn[nH]2)cc1 [Compound 4]
ligand efficiency (LE) (RPA70N [3]): 0.32

SMILES: O=C(O)c1sc2cc(-n3c(S)nnc3-c3ccccc3)ccc2c1Cl [Compound 5]
ligand efficiency (RPA70N [2]): 0.22

SMILES: O=C(O)c1sc2cc(-n3c(S)nnc3-c3ccc(Br)c(Cl)c3)ccc2c1Cl [Compound 14n]
disruption of RPA-ssDNA interactions [4]: Neither 14q nor 14n showed evidence of disrupting RPA-ssDNA interactions

SMILES: O=C(O)c1sc2cc(-n3c(S)nnc3-c3ccc(Cl)c(Cl)c3)ccc2c1Cl [Compound 14q]
disruption of RPA-ssDNA interactions [4]: Neither 14q nor 14n showed evidence of disrupting RPA-ssDNA interactions

Now from value to molecule:

ligand efficiency (RPA70N [2]): 0.17
SMILES: O=C(O)c1cc2ccc(-n3c(S)nnc3-c3cccc(Oc4ccccc4)c3)cc2s1 [Compound 13e]

ligand efficiency (RPA70N [2]): 0.18
SMILES: O=C(O)c1sc2cc(-n3c(S)nnc3-c3cccc(Oc4ccccc4)c3)ccc2c1Cl [Compound 14d]
